In ChEMBL document CHEMBL1143842, “Efficacy of tachyplesin III, colistin, and imipenem against a multiresistant Pseudomonas aeruginosa strain” (Antimicrob Agents Chemother, 2007):
Values after ≈ are worked out from the molar mass of the structure shown. Active and inactive are the calls of the source. The calls are words filed in the database; no cut-off is given here.

Columns and labels:
[1] = tested on: Pseudomonas aeruginosa; test: Reduction of Pseudomonas aeruginosa ATCC 27853 infection induced TNFalpha levels in BALB/c mouse plasma after 24 hrs by ELISA; type: functional, organism-based
How it was run: (§1)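 Male BALB/c mice were infected i.v. with 2.0 × 10^7 CFU and treated i.v. immediately afterwards. Tail-vein plasma was sampled at 0, 6, 12, 24 and 48 h. IL-6 and TNF-α were measured by ELISA in duplicate, with sensitivity limits of 12 pg/ml and 0.05 ng/ml respectively.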

[2] = tested on: Pseudomonas aeruginosa; test: Reduction of Pseudomonas aeruginosa clinical isolate infection induced TNFalpha levels in BALB/c mouse plasma after 24 hrs by ELISA; type: functional, organism-based; how it was run: as §1
[3] = tested on: Pseudomonas aeruginosa; test: Reduction of Pseudomonas aeruginosa ATCC 27853 infection induced IL6 levels in BALB/c mouse plasma after 24 hrs by ELISA; type: functional, organism-based; how it was run: as §1
[4] = tested on: Pseudomonas aeruginosa; test: Reduction of Pseudomonas aeruginosa clinical isolate infection induced endotoxin levels in BALB/c mouse plasma after 24 hrs by ELISA; type: functional, organism-based
[5] = tested on: Pseudomonas aeruginosa; test: Reduction of Pseudomonas aeruginosa ATCC 27853 infection induced endotoxin levels in BALB/c mouse plasma after 24 hrs by ELISA; type: functional, organism-based
[6] = tested on: Pseudomonas aeruginosa; test: Reduction of Pseudomonas aeruginosa clinical isolate infection induced IL6 levels in BALB/c mouse plasma after 24 hrs by ELISA; type: functional, organism-based; how it was run: as §1
[7] = tested on: Pseudomonas aeruginosa; test: Antibacterial activity against Pseudomonas aeruginosa ATCC 27853 infected in BALB/c mouse blood at 20 mg/kg, iv after 24 hrs; type: functional
How it was run: (§2)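 Male BALB/c mice (25–30 g) were anesthetized with ketamine 30 mg/kg i.m. They were challenged via the tail vein with 2.0 × 10^7 CFU log-phase bacteria in saline. Drug or saline was given i.v. immediately after challenge, 20 mice per group. Tail-vein blood was taken at 24 h, serially diluted and plated on blood agar for 48 h at 35°C, and CFU were counted. Detection limit was 10 CFU/ml.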

[8] = tested on: Pseudomonas aeruginosa; test: Antibacterial activity against Pseudomonas aeruginosa clinical isolates infected in BALB/c mouse blood at 20 mg/kg, iv after 24 hrs; type: functional; how it was run: as §2
[9] = tested on: Pseudomonas aeruginosa; test: Effect on Pseudomonas aeruginosa ATCC 27853 induced sepsis in BALB/c mouse assessed as mortality at 20 mg/kg, iv for 72 hrs; type: functional
How it was run: (§3)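 Male BALB/c mice, 25–30 g, housed singly, anesthetized with ketamine 30 mg/kg im. Log-phase bacteria (grown in brain heart infusion broth, resuspended in saline) given iv via tail vein, 2.0 × 10^7 CFU. Drug at 1 or 20 mg/kg iv immediately post-challenge; saline controls. 20 mice/group; lethality over 72 h, compared by Fisher's exact test.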

[10] = tested on: Pseudomonas aeruginosa; test: Antimicrobial activity against Pseudomonas aeruginosa clinical isolates by broth microdilution method; type: functional
How it was run: (§4)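 CLSI broth microdilution in Mueller-Hinton broth with an inoculum of 5 × 10^5 CFU/ml, incubated 18 h at 37°C in air. Plates were shaken throughout when the peptide was tested. The MIC was the lowest concentration inhibiting visible growth. Run in triplicate.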

[11] = tested on: Pseudomonas aeruginosa; test: Antimicrobial activity against Pseudomonas aeruginosa ATCC 27853 by broth microdilution method; type: functional; how it was run: as §4
[12] = tested on: Pseudomonas aeruginosa; test: Effect on Pseudomonas aeruginosa clinical isolate induced sepsis in BALB/c mouse assessed as mortality at 20 mg/kg, iv for 72 hrs; type: functional; how it was run: as §3
[13] = tested on: Pseudomonas aeruginosa; test: Antibacterial activity against Pseudomonas aeruginosa clinical isolates infected in BALB/c mouse blood at 1 mg/kg, iv after 24 hrs; type: functional; how it was run: as §2
[14] = tested on: Pseudomonas aeruginosa; test: Effect on Pseudomonas aeruginosa ATCC 27853 induced sepsis in BALB/c mouse assessed as mortality at 1 mg/kg, iv for 72 hrs; type: functional; how it was run: as §3
[15] = tested on: Pseudomonas aeruginosa; test: Effect on Pseudomonas aeruginosa clinical isolate induced sepsis in BALB/c mouse assessed as mortality at 1 mg/kg, iv for 72 hrs; type: functional; how it was run: as §3
[16] = tested on: Pseudomonas aeruginosa; test: Antibacterial activity against Pseudomonas aeruginosa ATCC 27853 infected in BALB/c mouse blood at 1 mg/kg, iv after 24 hrs; type: functional; how it was run: as §2

Row | Compound | Activity [1] | Activity [2] | Activity [3] | Activity [4] | Activity [5] | Activity [6] | CFU [7] | CFU [8] | Activity [9] [%] | MIC [10] [µg/mL] | MIC [11] [µg/mL] | Activity [12] [%] | CFU [13] | Activity [14] [%] | Activity [15] [%] | CFU [16]
1 | CC[C@H](C)[C@H](NC(=O)CNC(=O)[C@H](CCCNC(=N)N)NC(=O)[C@H](Cc1ccc(O)cc1)NC(=O)[C@H](CS)NC(=O)[C@@H](NC(=O)[C@H](CCCNC(=N)N)NC(=O)[C@H](Cc1ccccc1)NC(=O)[C@H](CS)NC(=O)[C@H](Cc1c[nH]c2ccccc12)NC(=O)[C@@H](N)CCCCN)C(C)C)C(=O)N[C@@H](CS)C(=O)N[C@@H](Cc1ccc(O)cc1)C(=O)N[C@@H](CCCNC(=N)N)C(=O)N[C@@H](CCCCN)C(=O)N[C@@H](CS)C(=O)NC(CCCNC(=N)N)C(N)=O (single isomer, unassigned) [TACHYPLESIN III] | Active | Active | Active | Active | Active | Active | – | – | – | – | – | – | – | – | – | –
2 | C[C@@H](O)[C@H]1C(=O)N2C(C(=O)O)=C(SCCNC=N)C[C@H]12 [IMIPENEM ANHYDROUS] | – | – | – | – | – | – | 2.8 10^3/ml | 8.7 10^6/ml | 30 | 32 (≈ 107 µM) | 0.5 (≈ 1.67 µM) | 80 | – | – | – | –
3 | COLISTIN | Active | Active | Active | Active | Active | Active | – | – | – | 8 | 4 | – | 1.4 10^4/ml | 40 | 30 | 6 10^4/ml
